F508del corr – F508del CFTR correction, initial screen, CFBE line, single point; CFBE cells, YFP halide quenching; stimulated with forskolin plus potentiator P3; % fluorescence drop versus neutral controls; activity (quench increase), % at 7.58 µM; 0.36% of 350,000 active;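 active means mean added fluorescence quench of at least 8% versus neutral control, with both replicates also reaching 8%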;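 further: cells transiently co-express mutant CFTR-F508del with the halide-sensitive YFP; corrector assay measuring rescue of mutant channel to the surface after 24 h compound exposure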
SMARCA2 act – SMARCA2 (BRM) function activators, primary screen, cell-based, luminescence, high throughput. 1% of 370,000 active. activation, % at 9.1 µM. MG213 cells, MMTV-luciferase reporter, dexamethasone, overnight; in the data active means activation above about 7.8%;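 further: 0% = vehicle wells and 100% = reference activator wells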
MC4R antagonist – MC4R antagonists of cAMP signaling, primary screen, cell-based, TR-FRET, antagonist arm of biased-ligand search | Melanocortin receptor 4 (Homo sapiens), P32245 | inhibition, % at 6.5 µM | 0.48% of 360,000 active | MC4R-expressing cells, MTII-stimulated cAMP, LANCE TR-FRET;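 active means inhibition above its plate's cutoff, the mean of tested wells on that plate plus 3 SD, cut at about 29% in these data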;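 further: 0% = Melanotan II alone and 100% = Melanotan II plus saturating MCL0020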
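System: U2OS cells stably expressing human melanocortin 4 receptor (MC4R). Reagent: Melanotan II challenge after compound preincubation. Doses: 6.5 µM. Times: 30-min compound, 1-h challenge, 1-h detection, room temperature. Measured by: TR-FRET with Eu-cAMP and labeled anti-cAMP, 671 nm. Replicates: singlicate.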
MC4R barr agon – MC4R agonists recruiting beta-arrestin, primary screen, cell-based, luminescence, agonist arm of biased-ligand search; 0.98% of 360,000 active; U2OS MC4R beta-arrestin complementation; percent of melanotan II response, DMSO zero; Melanocortin receptor 4 (Homo sapiens), P32245; activation, % at 8.9 µM;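 active means activation above a per-plate cutoff, the mean activation of sample wells on that plate plus 3 SD, cut at about 8% in these data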
MC4R barr conf – MC4R beta-arrestin agonists, retest, confirmation, cell-based, luminescence, U2OS. shares compounds with MC4R barr agon. U2OS MC4R beta-arrestin recruitment; scaled DMSO 0%, Melanotan II 100%. activation, % at 8.9 µM. 31% of 2,400 active. AID 602192, 2012;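 active means mean activation across replicates above the hit cutoff set in the earlier primary screen, cut at about 8% in these data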
MOR DOR agonist – agonists of MOR-DOR heterodimerization, counter-screen for MC4R biased agonist project, cell-based, luminescence; shares compounds with MC4R barr agon; U2OS PathHunter beta-arrestin, beta-gal luminescence; percent of deltorphin B response, DMSO zero; activation, % at 9.2 µM; 5.8% of 2,400 active; AID 602194, 2012;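 active means mean activation across replicates exceeds the hit threshold derived in the earlier primary screen, cut at about 18% in these data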;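 further: 100% = deltorphin B at 0.9 µM final and 0% = DMSO alone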
Target sequence (P35372 whole entry, looked up): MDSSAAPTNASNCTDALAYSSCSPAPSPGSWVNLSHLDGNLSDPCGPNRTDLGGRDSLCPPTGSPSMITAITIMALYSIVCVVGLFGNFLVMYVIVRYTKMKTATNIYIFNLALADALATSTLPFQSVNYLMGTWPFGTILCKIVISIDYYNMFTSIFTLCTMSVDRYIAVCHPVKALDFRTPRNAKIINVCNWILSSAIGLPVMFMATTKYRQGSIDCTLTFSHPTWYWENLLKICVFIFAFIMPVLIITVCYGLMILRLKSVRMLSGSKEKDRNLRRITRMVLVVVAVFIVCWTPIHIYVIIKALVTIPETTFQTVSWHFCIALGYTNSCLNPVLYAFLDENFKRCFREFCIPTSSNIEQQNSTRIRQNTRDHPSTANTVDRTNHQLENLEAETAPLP
Target sequence (P41143 whole entry, looked up): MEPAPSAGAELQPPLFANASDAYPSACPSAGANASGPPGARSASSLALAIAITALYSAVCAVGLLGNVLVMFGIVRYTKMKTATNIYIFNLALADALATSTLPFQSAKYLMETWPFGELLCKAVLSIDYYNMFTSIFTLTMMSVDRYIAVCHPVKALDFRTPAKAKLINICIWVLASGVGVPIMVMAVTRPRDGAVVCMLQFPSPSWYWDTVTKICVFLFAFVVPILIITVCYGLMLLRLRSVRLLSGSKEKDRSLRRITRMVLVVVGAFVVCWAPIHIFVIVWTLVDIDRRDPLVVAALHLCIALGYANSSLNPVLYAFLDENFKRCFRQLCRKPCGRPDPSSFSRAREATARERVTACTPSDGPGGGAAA
The depositor's hits bear a star; . = not tested or not shown. A selection: hits, their analogues and other compounds. The true share with any hit is near 2.1%.

SMILES	F508del corr	SMARCA2 act	MC4R antagonist	MC4R barr agon	MC4R barr conf	MOR DOR agonist
COc1ccc(F)cc1-c1cc(NC(C)=O)c2ncc(-c3cccc(C(F)(F)F)c3)n2c1	-1	1	9	19*	15*	3
O=C(C[C@H]1C=C[C@@H](NC(=O)Nc2ccccc2F)[C@H](CO)O1)NCc1ccc(F)cc1	1	.	.	.	.	.
O=C(C[C@H]1C[C@H](C(=O)N2CCOCC2)[C@@]2(CCC3CCCC3)c3[nH]c4ccc(Cl)cc4c3CCN2C1=O)NCCN1CCOCC1	-2	-6	1	-1	.	.
O=C(C[C@H]1CC[C@H](NC(=O)Cc2cccnc2)[C@H](CO)O1)NCc1ccc2c(c1)OCO2	-2	.	.	.	.	.
Cc1ccc(S(=O)(=O)Nc2ccc3c(c2)CC(=O)N([C@@H](C)CO)C[C@H](C)[C@H](CN(C)S(=O)(=O)c2ccc(C)cc2)O3)cc1	2	.	.	.	.	.
COc1ccc(-c2cc(C(=O)Nc3cnn(Cc4ccccc4C)c3)no2)cc1OC	0	.	-1	12*	3	9
O=C(c1cccc(-c2ccc(O)cc2)c1)N1CCN(c2ccc(F)cc2)CC1	-1	-2	9	13*	4	6
COc1ccc(-c2csc3nc(-c4cccnc4)nc(N4CCC(C(N)=O)CC4)c23)cc1OC	.	-3	13	-2	.	.
CC(=O)Nc1cc(-c2ccc(N)nc2)cn2c(-c3cccc(C(F)(F)F)c3)cnc12	-3	0	1	19*	9.8*	3
CC(=O)c1cccc(OCC(O)CNCCc2ccc(Cl)cc2)c1 (configuration not stated)	-1	2	1	0	.	.
C[C@@H]1CN([C@@H](C)CO)C(=O)c2cc(-c3cccc(F)c3)cnc2O[C@@H]1CN(C)CC1CCOCC1	-2	.	.	.	.	.
COc1ccc(C(=O)NCC(=O)N2CCNC(=O)C2)cc1OC	0	0	5	-2	.	.
COC(=O)c1ccc2nc(Nc3nc4ccc(F)cc4s3)sc2c1	.	-5	6	0	.	.
COC(=O)C1=C(C)N(Cc2ccccc2)C(=NCC(C)C)N[C@H]1c1cccc(C(F)(F)F)c1	.	.	8	16*	18*	23*
CN(C)C(=O)C[C@H]1CC[C@@H]2[C@H](COC[C@H](O)CN2C(=O)C2CCCC2)O1	-2	.	.	.	.	.
O=c1c2cnn(-c3ccc(F)cc3)c2ncn1Cc1ccccc1	.	1	3	14*	0	4
CSc1cccc(NC(=O)CN(c2ccc(C)cc2C)S(C)(=O)=O)c1	.	0	11	10*	-1	4
CC(N)=Nc1ccc([N+](=O)[O-])cc1	.	-1	-1	-1	.	.
CS(=O)(=O)c1sc2nc(-c3cccs3)cc(-c3ccccc3)c2c1N	.	-2	9	-1	.	.
COc1ccc(Cn2c(=S)[nH]c3ccccc3c2=O)cc1	1	1	1	11*	-3	3
O=C(NCc1ccc2c(c1)OCO2)C(=O)NCC(c1ccco1)N1CCN(c2ccccc2)CC1 (configuration not stated)	3	4	3	-2	.	.
c1ccc(-c2nc(-c3cccs3)[nH]c2-c2ccccc2)cc1	6	-1	7	9.6*	3	5
COc1ccc(N2CCN(CC(=O)Nc3nnc(-c4ccccc4)s3)CC2)cc1	.	0	3	11*	1	4
O=C(COc1ccccc1Cl)Nc1ccc2oc(=O)ccc2c1	0	1	-4	12*	7	6
O=c1c2cnn(-c3ccc(F)cc3)c2ncn1Cc1cccnc1	.	0	9	0	.	.
SMILES	F508del corr	SMARCA2 act	MC4R antagonist	MC4R barr agon	MC4R barr conf	MOR DOR agonist
COc1ccccc1C#Cc1ccc2c(c1)O[C@H](CN(C)C)[C@@H](C)CN([C@H](C)CO)S2(=O)=O	-3	.	.	.	.	.
Cc1ccc2nc(-c3ccc(SCC(=O)Nc4nc(C)cs4)nc3)[nH]c2c1	.	7	7	0	.	.
Cc1ccc(Cl)cc1N1CCN(S(=O)(=O)c2ccc(-c3ccc(=O)[nH]n3)o2)CC1	-3	-1	6	2	.	.
CC(CC(=O)Nc1ccc2c(c1)c(=O)n(C)n2-c1ccc2ccccc2c1)C(F)(F)F (configuration not stated)	5	-1	-22	9.7*	-2	5
O=C1NC(c2ccccc2)=N/C1=C/c1ccco1	.	5	-20	0	.	.
COCC(=O)N(C)C[C@@H]1Oc2ncc(-c3ccccc3F)cc2C(=O)N([C@H](C)CO)C[C@@H]1C	-2	.	.	.	.	.
O=C(c1ccc([N+](=O)[O-])cc1)N(Cc1ccc(Cl)cc1Cl)N1C(=O)CCCC1=O	.	2	12	1	.	.
Cc1ccsc1/C=N/NC(=O)c1nnn(-c2nonc2N)c1CSc1ccccc1	1	-1	1	11*	6	10
CCOC(=O)C(C)Sc1nc2c(c(-c3cccs3)c1C#N)CCC2 (configuration not stated)	2	0	15	0	.	.
CCC(C)c1ccc(OCCn2cc(/C=N/NC(=O)CSc3nnc(C)s3)c3ccccc32)cc1 (configuration not stated)	.	-2	16	16*	5	5
Nc1nc(N2CCCCC2)c(C=O)c(N2CCCCC2)n1	2	-3	28	1	.	.
COc1ccc(/C=C2\SC(=O)N(CC(=O)Nc3cccnc3)C2=O)cc1OC	.	1	7	-1	.	.
O=C(CCN1C(=O)c2ccccc2C1=O)Nc1ccc(-c2cn3ccsc3n2)cc1	.	0	9	13*	-1	4
O=C(Nc1ccc(N2CCCC2)cc1)c1ccc(Br)cc1	.	2	22	18*	3	4
COc1cc(Cn2c(-c3nonc3N)nc3ccccc32)ccc1C	.	-3	-25	10*	-4	4
S=C(Nc1cc(Cl)cc(Cl)c1)NC1CCN(Cc2ccccc2)CC1	1	-4	5	13*	8	22*
COCC(=O)Nc1ccc2c(c1)C(=O)N(C)C[C@@H](OC)[C@@H](C)CN(Cc1ccncc1)[C@H](C)CO2	4	.	.	.	.	.

Screening data as filed in PubChem BioAssay.
